For eleven molecules, Ki and IC50 results are on record in ChEMBL document CHEMBL1127669, “Conformationally constrained peptides and semipeptides derived from RGD as potent inhibitors of the platelet fibrinogen receptor and platelet aggregation” (J Med Chem, 1994).

Assay [1] concerns the target T1, Integrin alpha-IIb/beta-3 (Homo sapiens, UniProt P05106+P08514). The assay can be described thus: Tested for inhibition of fibrinogen binding to purified GPIIb/IIIa isolated from human platelets and reconstituted in liposomes. Put shortly: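 Displacement of [¹²⁵I]fibrinogen from purified human platelet GPIIb/IIIa incorporated into phospholipid vesicles. Values without statistical limits come from a single determination.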

The species entered for another assay is Canis familiaris. The assay can be described thus: Inhibition of platelet aggregation in canine platelet rich plasma induced by ADP. Particulars: Canis lupus familiaris, Plasma. The format is functional, Canis lupus familiaris. The method, boiled down: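 Citrated canine PRP aggregation read optically by light transmittance. Peptide stock was 12 mM in 0.2 M acetic acid. Final 200 µM peptide and 10 µM ADP, pH 7.7, after 5-min preincubation with peptide.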

Assay [2] has as its target T1, Integrin alpha-IIb/beta-3. Nature of the assay: Inhibition of [3H]-SKF- 107260 binding to purified GPIIb/IIIa from human platelets reconstituted in liposomes. Put shortly: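 Competition binding on filter wells precoated with 10 µg/mL polylysine. Reaction started with 0.5 µg lectin-purified receptor, incubated 1 h at room temperature, filtered, washed in ice-cold buffer, scintillation counted. IC50 from nonlinear least-squares fit; Ki by Cheng–Prusoff. Mean of quadruplicates, single experiment.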

SMILES strings stand for the structures. Starred links: 1 amine or outer side, 2 acyl side, 3 side chain; linkers in the order of their positions; H or OH if unused. Positions of bridges follow the written chain, without caps; N, C: chain ends. Non-standard residues stand in square brackets, D forms with d. Residues, ends and D or L forms follow the SMILES beside them. *: point of attachment. X2 = O=C(CN([C@@H](CS[*:3])C(=O)[*:2])[*:1])c1ccccc1; NMeR = CN[C@@H](CCCNC(=N)N)C(=O)O; Pen = CC(C)(S)[C@H](N)C(=O)O; Pentanoyl = CCCCC(=O)*

T1 sequence (P05106 27-788 limits assumed): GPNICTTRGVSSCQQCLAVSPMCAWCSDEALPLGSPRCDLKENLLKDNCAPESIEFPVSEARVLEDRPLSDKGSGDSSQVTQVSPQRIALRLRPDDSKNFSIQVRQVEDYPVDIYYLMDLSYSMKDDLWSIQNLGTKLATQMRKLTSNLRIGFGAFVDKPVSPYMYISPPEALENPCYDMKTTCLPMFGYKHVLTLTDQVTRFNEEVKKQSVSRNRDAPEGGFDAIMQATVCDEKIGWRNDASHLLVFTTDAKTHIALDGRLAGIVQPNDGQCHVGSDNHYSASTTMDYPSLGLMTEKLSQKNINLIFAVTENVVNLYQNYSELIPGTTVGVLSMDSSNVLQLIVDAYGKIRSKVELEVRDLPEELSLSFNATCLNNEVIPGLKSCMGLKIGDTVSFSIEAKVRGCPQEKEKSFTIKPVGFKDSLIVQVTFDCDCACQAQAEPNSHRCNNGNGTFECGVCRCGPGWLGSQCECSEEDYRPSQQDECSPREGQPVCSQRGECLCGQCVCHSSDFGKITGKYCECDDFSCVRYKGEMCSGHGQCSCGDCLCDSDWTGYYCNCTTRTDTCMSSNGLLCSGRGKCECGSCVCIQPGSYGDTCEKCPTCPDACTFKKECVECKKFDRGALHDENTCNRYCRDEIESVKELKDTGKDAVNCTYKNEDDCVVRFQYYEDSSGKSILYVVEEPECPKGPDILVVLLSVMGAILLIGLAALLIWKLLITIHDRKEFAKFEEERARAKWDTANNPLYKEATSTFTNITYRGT
T1 sequence (P08514 32-887 limits assumed): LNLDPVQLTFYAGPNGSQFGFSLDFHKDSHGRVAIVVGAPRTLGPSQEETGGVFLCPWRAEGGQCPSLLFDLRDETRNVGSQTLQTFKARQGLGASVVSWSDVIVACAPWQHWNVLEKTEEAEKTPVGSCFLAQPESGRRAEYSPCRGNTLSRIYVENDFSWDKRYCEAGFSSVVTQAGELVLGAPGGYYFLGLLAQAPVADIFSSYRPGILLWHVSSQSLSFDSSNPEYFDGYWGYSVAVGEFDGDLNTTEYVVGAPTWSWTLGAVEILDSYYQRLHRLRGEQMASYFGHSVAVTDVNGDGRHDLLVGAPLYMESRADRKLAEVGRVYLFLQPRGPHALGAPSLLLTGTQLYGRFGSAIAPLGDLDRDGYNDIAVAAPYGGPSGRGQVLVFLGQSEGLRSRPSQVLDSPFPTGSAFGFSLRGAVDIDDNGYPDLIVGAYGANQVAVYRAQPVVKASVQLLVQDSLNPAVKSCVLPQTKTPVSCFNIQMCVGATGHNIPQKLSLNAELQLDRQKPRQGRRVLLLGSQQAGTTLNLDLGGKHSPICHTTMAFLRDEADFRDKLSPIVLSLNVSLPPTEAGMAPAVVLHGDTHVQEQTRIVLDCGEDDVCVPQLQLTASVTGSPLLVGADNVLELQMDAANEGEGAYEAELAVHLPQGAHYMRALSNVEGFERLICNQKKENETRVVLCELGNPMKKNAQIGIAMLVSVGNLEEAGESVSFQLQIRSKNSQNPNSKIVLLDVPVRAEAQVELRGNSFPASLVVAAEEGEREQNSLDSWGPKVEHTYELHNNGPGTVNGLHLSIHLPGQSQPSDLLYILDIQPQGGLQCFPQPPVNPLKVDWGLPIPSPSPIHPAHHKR
T1 sequence (P08514 891-1039 limits assumed): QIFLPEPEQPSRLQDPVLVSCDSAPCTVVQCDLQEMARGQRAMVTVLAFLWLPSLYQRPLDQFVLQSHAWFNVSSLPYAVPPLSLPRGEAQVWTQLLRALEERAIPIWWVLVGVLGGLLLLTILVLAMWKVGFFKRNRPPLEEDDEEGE

Molecule `CN1C(=O)[C@@H](NCC(=O)c2ccccc2)CSSC(C)(C)[C@@H](C(N)=O)NC(=O)[C@H](CC(=O)O)NC(=O)CNC(=O)[C@@H]1CCCN=C(N)N` (H-[X2][NMeR]GD[Pen]-NH2; disulfide 1-5) displayed a Ki in assay [1] of 0.035 µM. Moreover, 0.28 µM corresponded to half-maximal inhibition in the assay filed under Canis familiaris (IC50).

The molecule `N=C(N)NCCC[C@@H]1NC(=O)c2ccccc2SSc2ccccc2NC(=O)[C@H](CC(=O)O)NC(=O)CNC1=O` (single isomer, unassigned) came in with a Ki in assay [1] of 0.027 µM. The concentration for half-maximal inhibition (IC50) in the assay filed under Canis familiaris turned out to be 0.29 µM.

`CN1C(=O)[C@@H]2CCCN2C(=O)c2ccccc2SSc2ccccc2NC(=O)[C@H](CC(=O)O)NC(=O)CNC(=O)[C@@H]1CCCN=C(N)N` displayed a Ki in assay [1] of 0.82 µM. In the assay filed under Canis familiaris, this molecule gave an IC50 of 1.01 µM.

Take `CC(=O)N[C@H]1CSSC(C)(C)[C@@H](C(N)=O)NC(=O)[C@H](CC(=O)O)NC(=O)CNC(=O)[C@H](CCCN=C(N)N)N(C)C1=O`: the affinity in assay [2], expressed as Ki, was 0.102 µM. For the same molecule, the IC50 in the assay filed under Canis familiaris was 0.36 µM.

Turning to `CC(=O)N[C@H]1CSSC(C)(C)[C@H](C(N)=O)NC(=O)[C@@H](CC(=O)O)NC(=O)CNC(=O)[C@@H](CCCNC(=N)N)NC1=O`, in assay [1], the Ki was found to be 2.65 µM. The molecule further gave a half-maximal inhibitory concentration (IC50) in the assay listed under Canis familiaris of 98.7 µM.

Regarding `CN1C(=O)c2ccccc2SSCCNC(=O)[C@@H](CC(=O)O)NC(=O)CNC(=O)[C@H]1CCCNC(=N)N`, the Ki in assay [1] was found to be 0.0095 µM. The IC50 in the assay listed under Canis familiaris was 0.236 µM.

`CC(=O)N[C@@H]1C(=O)N(C)[C@@H](CCCN=C(N)N)C(=O)NCC(=O)N[C@@H](CC(=O)O)C(=O)N[C@H](C(N)=O)C(C)(C)SSC1(C)C` (single isomer, unassigned): in assay [1], affinity was put at a Ki of 0.0025 µM. The molecule further displayed an IC50 in the assay listed under Canis familiaris of 0.37 µM.

In assay [1], `CN1C(=O)[C@@H](N)CSSC(C)(C)[C@@H](C(N)=O)NC(=O)[C@H](CC(=O)O)NC(=O)CNC(=O)[C@@H]1CCCN=C(N)N` (H-C[NMeR]GD[Pen]-NH2; disulfide 1-5) displayed a Ki of 0.0093 µM. In the assay filed under Canis familiaris, this molecule showed an IC50 of 0.2 µM.

The molecule `CCCCC(=O)N[C@H]1CSSC(C)(C)[C@@H](C(N)=O)NC(=O)[C@H](CC(=O)O)NC(=O)CNC(=O)[C@H](CCCN=C(N)N)N(C)C1=O` (Pentanoyl-C[NMeR]GD[Pen]-NH2; disulfide 1-5) displayed a Ki in assay [1] of 0.026 µM. The IC50 in the assay filed under Canis familiaris was found to be 0.25 µM.

In turn, `CC(=O)N[C@@H]1CSSC(C)(C)[C@H](C(N)=O)NC(=O)[C@H](CC(=O)O)NC(=O)CNC(=O)[C@@H](CCCNC(=N)N)NC1=O` showed a Ki in assay [1] above 1000 µM. The IC50 in the assay listed under Canis familiaris is above 200 µM.

Consider `CN1CC(=O)N[C@@H](CCCNC(=N)N)C(=O)NCC(=O)N[C@@H](CC(=O)O)C(=O)Nc2ccccc2SSc2ccccc2C1=O`, for which, in assay [1], the affinity corresponds to a Ki of 0.143 µM. In the assay listed under Canis familiaris, this molecule displayed an IC50 of 3.46 µM.

Broadly, the Ki is a measure of affinity in units of concentration, obtained from inhibition or displacement. A high value points to lower affinity. As a reminder, the IC50 is the concentration that inhibits the measured activity by half. A lower IC50 goes with greater potency.
